Legend:
[1] = test system: patient-derived GBM neural stem cells (GNS); test: Proliferation assay, dose-response series; assay type: cell-based, human; conditions: for selectivity toward GNS and NS compared with fibroblasts: IC50 of BJ/IC50 of any NS or GNS with the lowest IC50, dose series 0.39–50 µM; for IC50: read-out: potency (IC50) toward GNS, panel of six GNS lines
DRD4 receptor = target: T1, DRD4 receptor (Homo sapiens, UniProt P21917); test: Block of forskolin-induced cAMP response by DRD4 agonist; assay type: cell-based; conditions: G362 cells, pretreatment 30 µM, then forskolin 30 µM
T1 sequence (P21917 1-419): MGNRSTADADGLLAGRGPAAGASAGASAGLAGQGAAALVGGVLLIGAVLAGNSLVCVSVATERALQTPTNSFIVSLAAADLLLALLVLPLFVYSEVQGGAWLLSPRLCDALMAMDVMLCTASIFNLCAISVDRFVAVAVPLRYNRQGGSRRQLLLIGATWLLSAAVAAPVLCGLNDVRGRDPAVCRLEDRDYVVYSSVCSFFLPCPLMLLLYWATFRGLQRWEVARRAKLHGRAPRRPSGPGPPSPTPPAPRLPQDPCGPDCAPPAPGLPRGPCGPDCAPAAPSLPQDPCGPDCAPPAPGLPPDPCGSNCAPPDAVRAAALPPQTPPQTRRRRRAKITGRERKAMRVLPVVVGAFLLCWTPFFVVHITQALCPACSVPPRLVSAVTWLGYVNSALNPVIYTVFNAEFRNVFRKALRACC

adenylate cyclase = test: Forskolin-induced cAMP response in GNS; assay type: cell-based, human; conditions: G362 cells, forskolin 30 µM
Summary of the method: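 G362 GNS cells were stimulated with forskolin (30 µM) to activate adenylate cyclase. Forskolin was given alone or after pretreatment with a DRD4-selective agonist (30 µM). cAMP level was expressed as fold change versus control; n = 3, mean ± SEM.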

GNS (G362 and G411) = test: LC3B+ puncta immunofluorescence; assay type: cell-based, human; conditions: 48 hr; L-741,742 10 µM, PNU 96415E 25 µM
Summary of the method: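 Adherent, serum-free GNS cultures (G362, G411) were exposed for 48 hr to test compounds (DRD4 antagonists) at 10 µM or 25 µM, or DMSO. LC3B was immunostained, and cells with large LC3B+ puncta were counted (>200 cells per group). Results are the fraction of cells; n = 3, mean ± SEM, unpaired one-tailed t test.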

[2] = test system: normal human NS lines (hf5205 and hf6539); test: Neuronal differentiation of normal NS; assay type: cell-based; conditions: with sequential withdrawal of EGF and FGF; VGlut1 expression
GNS (G411 and G362) = test: Flow cytometric cell-cycle analysis of DNA content; assay type: cell-based, human
Summary of the method: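 GNS lines G411 and G362 were grown as adherent monolayers in serum-free medium. They were exposed to test compounds (DRD4 antagonists) at 10 µM or 25 µM, alongside DMSO control, for 48 hr. DNA-content cell-cycle distribution was then analysed.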

[3] = test system: subcutaneous implanted tumor (G362); test: Subcutaneous GNS xenograft in NSG mice; assay type: in vivo, mouse; conditions: 20 mg/kg intraperitoneally; for reduction of average tumor weight at the endpoint: 5 days on, 2 days off, vs vehicle
G362 = test: Combination index with TMZ; assay type: cell-based, human; conditions: in combination with TMZ
Summary of the method: (§1)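 Patient-derived glioblastoma stem cell (GNS) cultures were exposed to temozolomide combined with a test compound (DRD4 antagonist). The combination index (CI) was calculated and plotted against fraction affected (Fa) to judge the interaction.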

[4] = test system: G362 cells injected intracranially; test: Intracranial G362 xenograft survival in NSG mice; assay type: in vivo, mouse
G481 = test: Combination index with TMZ; assay type: cell-based, human; conditions: in combination with TMZ
Summary of the method: as §1

[5] = test system: non-NS control cells (BJ, Daoy, U-2 OS, C8-D1A); test: Proliferation assay in non-NS control cell lines; assay type: cell-based; conditions: highest concentration tested 50 µM
GNS, NS and BJ lines = test: Primary screen of neuroactive compounds, growth inhibition; assay type: cell-based, human; conditions: 5 µM, 5 days; hit = greater than 20% growth inhibition vs DMSO
Summary of the method: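 A 680-compound neuroactive library was screened at 5 µM for 5 days against three human GNS lines, two neural stem cell (NS) lines and BJ fibroblasts. GNS and NS lines were grown as adherent serum-free monolayers. Growth inhibition was calculated relative to DMSO control; a primary hit caused >20% inhibition.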

CCC(Oc1ccc(Cl)cc1)C(=O)OC1CC2CCC(C1)N2C (racemic) [(±)-tropanyl-2-(4-chlorophenoxy)butanoate]
selectivity toward GNS and NS compared with fibroblasts [1]: more than 8 fold

Cc1cccc(NC(=O)CN2CCC(c3ccccn3)CC2)c1 [A412997]
block of forskolin-induced cAMP response (DRD4 receptor): 31.3%

C=C[C@@]1(C)CC(=O)[C@]2(O)[C@@]3(C)[C@@H](O)CCC(C)(C)[C@@H]3[C@H](O)[C@H](OC(C)=O)[C@@]2(C)O1 [Forskolin, forskolin]
increase in cAMP concentration (adenylate cyclase): 2.1 fold

Cc1c(C2CCN(CCc3ccccc3)CC2)noc1-c1ccc(Cl)cc1 [L-741,742]
cells showing large LC3B+ puncta (GNS (G362 and G411)): more than 50% | neuronal differentiation of NS [2]: dramatically enhanced neuronal differentiation | cell-cycle effect (GNS (G411 and G362)): G0/G1 arrest | tumor volume growth vs vehicle control [3]: much slower growth | reduction of average tumor weight at the endpoint [3]: 40.9% | lowest combination index (CI) value (G362): 0.29 | survival over control ([4]; 25 mg/kg alone, treatment from 1 week after engraftment): modest but significant benefit in survival | survival compared with TMZ alone ([4]; 25 mg/kg combined with TMZ (25 or 12.5 mg/kg gavage)): significantly improved survival | selectivity against GNS compared with NS [1]: 8 fold | selectivity toward GNS and NS compared with fibroblasts [1]: more than 8 fold | IC50 [1]: 1.5 to 6.2 µM | lowest combination index (CI) value (G481): 0.28

Clc1ccc(N2CCN(Cc3c[nH]c4ncccc34)CC2)cc1 [L-745,870]
IC50 [1]: 3.1 to 6.2 µM

Nc1ccc(CCN2CCN(c3cccc(C(F)(F)F)c3)CC2)cc1 [LY-165,163]
selectivity toward GNS and NS compared with fibroblasts [1]: more than 8 fold

CN1[C@@H]2CC[C@H]1C[C@@H](OC(=O)c1cc(Cl)cc(Cl)c1)C2 [MDL-72222]
selectivity toward GNS and NS compared with fibroblasts [1]: more than 8 fold

CCN(CC)CCOc1ccc(Cc2ccccc2)cc1 [N,N-diethyl-2-(4-(phenylmethyl)phenoxy) ethanamine]
selectivity toward GNS and NS compared with fibroblasts [1]: more than 8 fold

O=C(NOC[C@H](O)CO)c1ccc(F)c(F)c1Nc1ccc(I)cc1F [PD 0325901]
cell-cycle effect (GNS (G411 and G362)): G0/G1 arrest

Cl.Cl.Fc1ccc(N2CCN(CCC3OCCc4ccccc43)CC2)cc1 (stereo not shown) [PNU 96415E]
sensitivity of non-NS control cells [5]: not sensitive even at the highest concentration tested | cells showing large LC3B+ puncta (GNS (G362 and G411)): more than 50% | cell-cycle effect (GNS (G411 and G362)): G0/G1 arrest | tumor volume growth vs vehicle control [3]: much slower growth | reduction of average tumor weight at the endpoint [3]: 44.3% | lowest combination index (CI) value (G362): 0.56 | selectivity against GNS compared with NS [1]: 8 fold | selectivity toward GNS and NS compared with fibroblasts [1]: more than 8 fold | IC50 [1]: 6.25 µM | lowest combination index (CI) value (G481): 0.32

CCN(CC)CCCC(C)Nc1ccnc2cc(Cl)ccc12 (stereo not shown) [chloroquine]
cell-cycle effect (GNS (G411 and G362)): G0/G1 arrest

CC(C(O)c1ccc(O)cc1)N1CCC(Cc2ccccc2)CC1.CC(C(O)c1ccc(O)cc1)N1CCC(Cc2ccccc2)CC1.O=C(O)C(O)C(O)C(=O)O (stereo not shown) [ifenprodil tartrate]
selectivity against GNS compared with NS [1]: 8 fold | selectivity toward GNS and NS compared with fibroblasts [1]: more than 8 fold

CSc1ccc2c(c1)N(CCC1CCCCN1C)c1ccccc1S2 (stereo not shown) [thioridazine]
primary screen result (GNS, NS and BJ lines): hits

CN1CCN(CCCN2c3ccccc3Sc3ccc(C(F)(F)F)cc32)CC1 [trifluoperazine]
primary screen result (GNS, NS and BJ lines): hits

Cc1cc(C)cc(C(=O)OC2CC3CCC(C2)N3C)c1 (stereo not shown) [tropanyl 3,5-dimethylbenzoate]
selectivity toward GNS and NS compared with fibroblasts [1]: more than 8 fold

PD 168568
IC50 [1]: 25 to 50 µM
